The subject of one test is Leukotriene B4 receptor 1 (Cavia porcellus). Briefly: Inhibition of [3H]LTB4 binding to Leukotriene B4 receptor in the guinea pig spleen membranes at a dose of 10 uM. The settings on record: Membrane.
`O=C(O)CCCCOc1cc(-c2ccccc2)c2ccccc2n1` gave an inhibition of 0%.
Same read-out and setting: to `CC(=O)Nc1ccc(-c2cc(OCCCCC(C)(C)C(=O)O)nc3ccccc23)cc1` belongs 23%; to `OCCCCCCOc1cc(-c2ccccc2)c2ccccc2n1`, 14%.
In turn, `O=C(O)CCCCCCc1cc(-c2ccccc2)c2ccccc2n1` yielded an inhibition of 34%.
Turning to `COc1ccccc1-c1cc(OCCCCC(C)(C)C(=O)O)nc2ccccc12`, the inhibition turned out to be 36%.
`O=C(O)CCCC/C=C/c1cc(-c2ccccc2)c2ccccc2n1` had an inhibition of 27%.
As for `O=C(CCCCCOc1cc(-c2ccccc2)c2ccccc2n1)N1CCCC1`, the inhibition is 12%.
The same measure, in the same setting: to `CC(C)(CCCCSc1cc(-c2ccccc2)c2ccccc2n1)C(=O)O` belongs 33%.
With `CC(C)(CCCCNc1cc(-c2ccccc2)c2ccccc2n1)C(=O)O`, the inhibition came out at 0%.

Another test deals with Leukotriene B4 receptor 1 (Homo sapiens, UniProt Q15722). The test is described as follows: Inhibition of [3H]LTB4 binding to Leukotriene B4 receptor in the human polymorphonuclear leukocytes.
Chain of Leukotriene B4 receptor 1 (Q15722 whole entry): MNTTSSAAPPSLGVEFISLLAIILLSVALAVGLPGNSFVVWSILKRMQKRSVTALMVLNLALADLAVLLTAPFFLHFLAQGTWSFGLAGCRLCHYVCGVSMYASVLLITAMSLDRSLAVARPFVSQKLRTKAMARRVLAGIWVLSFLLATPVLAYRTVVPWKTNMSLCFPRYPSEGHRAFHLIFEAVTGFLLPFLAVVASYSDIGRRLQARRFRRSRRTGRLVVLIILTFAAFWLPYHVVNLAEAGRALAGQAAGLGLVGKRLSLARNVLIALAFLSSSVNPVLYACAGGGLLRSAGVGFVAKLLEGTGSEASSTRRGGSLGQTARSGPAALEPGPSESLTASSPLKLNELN
Settings: not given
In outline:
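Human blood PMNs were isolated by dextran T500 sedimentation, Ficoll-Hypaque centrifugation and hypotonic lysis. Cells were suspended in Hanks' solution with 5 mmol/L HEPES and 1 g/L ovalbumin, then incubated on ice for 15 min with 0.5 nmol/L [3H]LTB4 and competitor. Samples were filtered on GF/C, washed and counted. Nonspecific binding was defined with 1000-fold unlabeled LTB4. IC50 was read graphically; mean of three replicates.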
`CC(C)(CCCCOc1cc(-c2ccc(N)cc2)c2ccccc2n1)C(=O)O` yielded an IC50 of 250 nM.
In turn, `CC(C)(CCCCOc1cc(-c2ccc(Cl)cc2)c2ccccc2n1)c1nnn[nH]1` showed an IC50 of 50 nM.
`Cc1ccc(-c2cc(OCCCCC(C)(C)C(=O)O)nc3ccccc23)cc1` had an IC50 of 100 nM.
The compound `O=C(O)CCCCCOc1cc(-c2ccc(Cl)cc2)c2ccccc2n1` yielded an IC50 of 150 nM.
`CC(C)(CCCCOc1cc(-c2ccccc2)c2ccccc2n1)C(=O)O` came in with a concentration for half-maximal inhibition (IC50) of 4000 nM.
In turn, `COc1ccc(/C=C/CCCCOc2ccc(C(=O)c3cccc(C(=O)O)c3)cc2CCC(=O)O)cc1` showed a half-inhibitory concentration (IC50) of 3.5 nM.

Source of the values: ChEMBL document CHEMBL1126259, “omega-[(4-Phenyl-2-quinolyl)oxy]alkanoic acid derivatives: a new family of potent LTB4 antagonists” (J Med Chem, 1992).
